Published values gathered from unrelated publications.
Compare with care: the assays were run in different laboratories. pEC50, pIC50: −log10 of the molar value.

The GI50 of `C=CC(=O)c1cccnc1Nc1cccc(C(F)(F)F)c1` is reported as 29.1 µM (NCI-H226; cell growth or viability, CCK-8; 72 h).
The pIC50 of `CN(C)C(=O)c1cc2cnc(Nc3ccc(N4CCNCC4)cn3)nc2n1C1CCCC1` is reported as 6.08 (human Neutrophil; superoxide release, inhibitor).
`CC(C)c1ccccc1[C@@H]1CCCN1C1CC2(CCN(c3ccc(C(=O)NS(=O)(=O)c4ccc(NC[C@H]5CC[C@](C)(O)CC5)c([N+](=O)[O-])c4)c(Oc4cnc5[nH]ccc5c4)c3)CC2)C1` has a pIC50 of 5.35 (SU-DHL-8; cell growth or viability, ATP luminescence; 48 h).
`O=C(NO)c1ccc(CNc2nc3cccc(-c4ccc5c(c4)OCO5)n3n2)cc1` has a GI50 of 0.58 µM (NCI-H226; cell growth or viability, SRB).
For `O=C(O)c1ccc2c(c1)nc(Nc1cccc(Cl)c1)c1ccncc12`, the pIC50 was 5.24 (NCI-H226; cell growth or viability, crystal violet; 48 h).
With `O=C(O)c1ccccc1Nc1cccc(C(F)(F)F)c1` the GI50 was > 40 µM (NCI-H226; cell growth or viability, CCK-8; 72 h).
For `C=CC(=O)NC1CCN(c2ncc3ncnc(Nc4ccc(Oc5ccc6c(c5)ncn6C)c(C)c4)c3n2)CC1`, the pEC50 was 6.02 (ABC-1; cell growth or viability).
With `C=CC(=O)c1cccnc1Nc1cc(C(F)(F)F)ccc1OC` the GI50 was 16.2 µM (NCI-H226; cell growth or viability, CCK-8; 72 h).
With `C=C(F)C(=O)N1CCN(c2nc(OC[C@@H]3CCCN3C)nc3c2CCN(c2cccc4cccc(Cl)c24)C3)C[C@@H]1CC#N` the pIC50 was < 6.00 (SNU1; cell growth or viability, ATP luminescence; 3D culture).
